Consider 48 sequences from the EternaBench riboswitch data.

The test system of this data set is MS2 coat protein. Kind of data set: apparent Kd, MS2 coat protein; higher = weaker binding; RNA-MaP array; FMN 200 µM where present. The essentials:
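SNAP-549-labelled MS2 coat protein, doubled from 0.7 or 1.5 nM to 3 µM, was titrated over designs transcribed by stalled E. coli RNA polymerase on Illumina sequencing-chip clusters. Titrations were run without and then with constant ligand in 100 mM Tris-HCl pH 7.5, 80 mM KCl, 4 mM MgCl2, BSA, DTT, yeast tRNA and Tween-20. The apparent Kd is the median of filtered per-cluster fits to green signal normalised to red-channel RNA signal and control-cluster median Fmax.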

Where [1] appears, read: designed as: OFF switch for flavin mononucleotide, no ligand.
Setting [2] is: ligand present: flavin mononucleotide, designed as: OFF switch for flavin mononucleotide.
[3] abbreviates: designed as: ON switch for flavin mononucleotide, no ligand.
Where [4] appears, read: ligand present: flavin mononucleotide, designed as: ON switch for flavin mononucleotide.

The term apparent Kd denotes a dissociation constant that holds for the conditions of the assay. For “UAAAUCGGAGGAUAUACAUGAGGAUCACCCAUGUAAUCGCGUUGGCAUCGGUGGGUUAGUAGAAGGCUGUAAAU”, the “apparent Kd” value under setting [1] was found to be 30.5 nM and the “apparent Kd” value under setting [2] came out at 45.3 nM.

For “UAAUUGUGAGGAUAUCAGGUGUGCUAGCGUACUGGUACAUCUGAGAAGGCACAUGAGGAUCACCCAUGUUCCUU”, the “apparent Kd” value by setting is: under setting [1], 13.8 nM; under setting [2], 37.6 nM.

As to “AUACAACAUGAGGAUCACCCAUGUGAGGAUAUGCGAUACAUCAUCAUCAUCAUCAAUCGCAGAAGGCACAACAU”, the “apparent Kd” value is 50.2 nM under setting [1] and 55 nM under setting [2].

On to “CUUUAGUGAGGAUAUCAGUAGUAAUACAAUAGUAUUACUACUGAGAAGGCACAUGAGGAUCACCCAUGUUCUUC”, for which the “apparent Kd” value reads like this: under setting [1], 17.3 nM; under setting [2], 50 nM.

As to “UGUGCCGGAUCAGGAUAUCCACAGCGGCAAUCACAUGAGGAUCACCCAUGUGGAGAAGGGAUUCGCGAAUUAAUAUCUCGAUAA”, the “apparent Kd” value by setting is: under setting [1], 33.5 nM; under setting [2], 56.6 nM.

As for “ACGUUUUUUGAGGAUAUGCGACGUUCCUUCGUCGUAGAAGGCGAUACAUGAGGAUCACCCAUGUUUAUGGGCAU”, the “apparent Kd” value under setting [1] came to 119 nM and the “apparent Kd” value under setting [2] stood at 137 nM.

Consider “UGAGCCUCGUGAGGAUAUACAUGAGGAUCACCCAUGUAAUAAAGUGAACGGAGGAAGCUCCGAAUGUAGAAGGCACGAGGCUCA”, for which the “apparent Kd” value by setting is: under setting [1], 60.1 nM; under setting [2], 372 nM.

As for “UGGUACUAGUGAGGAUAUGGGAAGAUACAUGAGGAUCACCCAUGUUUAAGAAUGCCGAGAGGCAACUAGAAGGCCCUAGUACCU”, the “apparent Kd” value under setting [3] turned out to be 388 nM and the “apparent Kd” value under setting [4] turned out to be 35.8 nM.

“AGCUGUGGCCGAGGAUAUCUGUCCCAUAAAACCGAAAUAUAAUCGGACAUGAGGAUCACCCAUGUAGAGAAGGCGGUCUCAGCA”: the “apparent Kd” value runs as follows: under setting [1], 44.1 nM; under setting [2], 70.7 nM.

As for “UUAAUUAAUUAAUUCGUCAAUUACAUGAGGAUCACCCAUGUAUAGGAUAUGCAGUGGAAUACACUGCAGAAGGAUACAAAGACG”, the “apparent Kd” value under setting [1] was found to be 18.3 nM and the “apparent Kd” value under setting [2] stood at 21.4 nM.

For “AUUAGGUCAGGAUAUACAUGAGGAUCACCCAUGUAGGUGGAACCUUUAUCGGGUGACCGUAGAAGGGACAUCAA”, the “apparent Kd” value was 41.1 nM under setting [1] and 76.3 nM under setting [2].

As to “AUCAUGAGAGGAUAUACAUGAGGAUCACCCAUGUUCUUAUCUCGUCGUGCUCCAUUACGUAGAAGGCUCAUUUA”, the “apparent Kd” value is, setting by setting: under setting [1], 16 nM; under setting [2], 49.2 nM.

On to “AUGCUCAUAGGAUAUAGAUUGAUUCACAUGAGGAUCACCCAUGUAAACUCUACUUUUUAACUAGAAGGAUGUUUUU”, for which the “apparent Kd” value is, setting by setting: under setting [1], 24.7 nM; under setting [2], 23.5 nM.

For the sequence “GGGUUACAUGAGGAUCACCCAUGUGAGGAUAUGAUACUAUGUACUUCGGUACAUAGUAUCAGAAGGCACAUCCC”, the “apparent Kd” value is, setting by setting: under setting [1], 36.5 nM; under setting [2], 72.7 nM.

For the sequence “GUGUGCAGAGGAUAUACAUAGGAAUAUAAUAUAAUAUAAUUACAUGAGGAUCACCCAUGUAGAAGGCUGAGUGU”, the “apparent Kd” value reads like this: under setting [1], 23.8 nM; under setting [2], 26.8 nM.

“UGAACUAUGUAGAAGGCCCUCAUUAAUAUGAAGGGAGGAUAUACAUGAGGAUCACCCAUGUGAAGAGCAAGAGGGUUUAACAGA”: the “apparent Kd” value was 89.1 nM under setting [1] and 479 nM under setting [2].

As to “CCAUGACAAAGUCAUGGUUAACGAACAUGAGGAUCACCCAUGUAGGAUAUGCUACUCAAAGAGUAGCAGAAGGACAUGUGCCUU”, the “apparent Kd” value runs as follows: under setting [1], 34.3 nM; under setting [2], 259 nM.

Turning to “UUACUCAUGUAAGGAUAUGCAGCCGAAACGGCUGCAGAAGGUACUAAAAUACAUGAGGAUCACCCAUGUCUUUUUAAUAUAGAC”, the “apparent Kd” value under setting [3] was found to be 151 nM and the “apparent Kd” value under setting [4] was 80.1 nM.

For “GUCAUGUCAGGAUAUGCUUAUGAUGGGUGCUCAGACAUGAUGCAGAAGGGACAUGAGGAUCACCCAUGUACUGU”, the “apparent Kd” value under setting [1] is 62.5 nM and the “apparent Kd” value under setting [2] came to 62.5 nM.

As to “AAAGUACAUGAGGAUCACCCAUGUCCCAAUGAAUAAGGAUAUACGAAAAUAAAAUAAAAUGUAGAAGGUAUAAUAG”, the “apparent Kd” value reads like this: under setting [3], 31.6 nM; under setting [4], 27.2 nM.

“ACAUGAGAUCUAGGAUAUAUUGUACCUACAUGUGACAUGAGGAUCACCCAUGUGGUAAGUAUGACAUAGAAGGAGAAGAUAUGU”: the “apparent Kd” value was 71 nM under setting [3] and 54.3 nM under setting [4].

Consider “GAUUUCGCAUGAGGAUAUGCUCGCAUUUCAAGAGCAGAAGGUAUGUCUUUAGACAUGAGGAUCACCCAUGUAGUUAAGAUUGAA”, for which the “apparent Kd” value turned out to be 24.3 nM under setting [3] and 14.7 nM under setting [4].

Take “GUUAAGAACUAAGGAUAUUGAAUACAUAUGUUUAACAUGAGGAUCACCCAUGUGGGUUGCGGUGUCGAGAAGGUAGAAUAAUAG”: the “apparent Kd” value is, setting by setting: under setting [3], 201 nM; under setting [4], 195 nM.

With “UGUCGGAGCAGAGGAUAUACAUGAGGAUCACCCAUGUAAUAAAGUGAAGCCUGGAAACAGGCAAUGUAGAAGGCUGCUCCGAUA”, the “apparent Kd” value stood at 12 nM under setting [1] and 88.6 nM under setting [2].

“GGUGCAUAUGAGAAGGUGAUCAUGAAACAUGAUCGAGGAUAUCAUGUAAACAUGAGGAUCACCCAUGUAUGGGAAUAUUGCACC”: the “apparent Kd” value was 46.2 nM under setting [3] and 117 nM under setting [4].

“GCAAAGCCUGACAUGAGGAUCACCCAUGUUAGAUUGUUAUGUCAGGAUAUUGUCUAGCAACUAGACAAGAAGGGAUGCUUUGCC”: the “apparent Kd” value worked out at 603 nM under setting [3] and 50.9 nM under setting [4].

Turning to “AUUCUGCUCGCAGGAUAUCAGGAAAUGUUGAUCUUCUGUAUCUCCUACAUGAGGAUCACCCAUGUUGAGAAGGGCGAUGGCAAU”, the “apparent Kd” value is 65.7 nM under setting [1] and 400 nM under setting [2].

As for “GGCACUGUAGGAUAUACAUGAACAAUUGGUAUCCUCAGUCCACAUGAGGAUCACCCAUGUAGAAGGAUAGAAAA”, the “apparent Kd” value was 58.6 nM under setting [1] and 46.1 nM under setting [2].

Take “UUUUAUUAGUAGAAGGACGGAGAGUAUGUAGUCGUAGGAUAUACAUAAGACAUGAGGAUCACCCAUGUGUGUAUUUUGGGUAUG”: the “apparent Kd” value was found to be 15.7 nM under setting [1] and 13.2 nM under setting [2].

As for “UAGAUCAAUACAGGAUAUGGUGACGCACAUGAGGAUCACCCAUGUCCGCAGCGUGCUCAGCACGCCCAGAAGGGUAUUGAUUCG”, the “apparent Kd” value under setting [3] was 786 nM and the “apparent Kd” value under setting [4] is 80.1 nM.

For the sequence “GCCAGAGAAGGAUAUACGAGGAUCGAGUGGUCACACCUACAACAUGAGGAUCACCCAUGUAGAAGGUUUCGGCU”, the “apparent Kd” value is, setting by setting: under setting [1], 13.9 nM; under setting [2], 16.3 nM.

For “UAUAUAUAGUAAGGAUAUGUAUUUAUUUAAUAAACAGAAGGUACUGACAUGAGGAUCACCCAUGUUUUAGUGUGGGCAUGUAGA”, the “apparent Kd” value was determined as 79.7 nM under setting [1] and 149 nM under setting [2].

“GUAGUGUAUGUAGGAUAUGUGAAGCAAAGCUUCACAGAAGGACAUGAGGAUCACCCAUGUAUUGCAGCCUGCAAUCAGGCUGCU”: the “apparent Kd” value is 41 nM under setting [1] and 144 nM under setting [2].

Take “GGUGCGUUUGUGAGGAUAUGCUGGUCCUUGGCUCAGCAGAAGGCACAUGAGGAUCACCCAUGUGGUGUCGUACC”: the “apparent Kd” value reads like this: under setting [1], 294 nM; under setting [2], 41.8 nM.

For “GAGCUCAAUGAGAAGGGUUACAUGAGGAUCACCCAUGUCGACCUUGGCGUAACAGGAUAUCAUCGGGCUCAGUGCGUUGACCCA”, the “apparent Kd” value came to 24.9 nM under setting [1] and 108 nM under setting [2].

As to “UGUCAGUAACAAGGAUAUUGGAGUUAAUGGCUACGAGAAGGUGUUACAUGAGGAUCACCCAUGUCCUCGCCUGUAGCAAGGACA”, the “apparent Kd” value runs as follows: under setting [1], 87.2 nM; under setting [2], 567 nM.

With “UUAGCGCGAGGAUAUGCGGUUUGUGCUUUGGGCCCUGGCGUACAUGAGGAUCACCCAUGUAGAAGGCGUGUUGU”, the “apparent Kd” value runs as follows: under setting [1], 24.7 nM; under setting [2], 24.8 nM.

“AAUUAACAUGAGGAUCACCCAUGUGAGGAUAUGAUAUUACUUGGACAGCUAUGAUCAAUCAGAAGGCACAUCUU”: the “apparent Kd” value runs as follows: under setting [1], 22.3 nM; under setting [2], 28.5 nM.

Consider “GUGAAGUAAGGAUAUACAUGAGGAUCACCCAUGUGUGGGAAGGUGAUGGGAGUAGGUAGUAGAAGGUACGAGGA”, for which the “apparent Kd” value is, setting by setting: under setting [1], 130 nM; under setting [2], 76.6 nM.

Regarding “CUUUUGUGAGGAUAUCAGUAGUAAUAUAAUAGUAUUACUACUGAGAAGGCACAUGAGGAUCACCCAUGUUCCUC”, the “apparent Kd” value turned out to be 27.4 nM under setting [1] and 50.3 nM under setting [2].

Regarding “CAGCGAUAGCUGAACAAUCUAUCUGAGGAUAUUCAGAAUAAACAUGAGGAUCACCCAUGUAAUUGGGAGAAGGCAGAUAGAUUG”, the “apparent Kd” value runs as follows: under setting [3], 9.19 nM; under setting [4], 5.48 nM.

In the case of “UGAACGUUAGGAUAUACAUGAGGAUCACCCAUGUGUUAUGAGCAAUCAUCGAUAUGUUGUAGAAGGAACGCGCG”, the “apparent Kd” value runs as follows: under setting [1], 24.9 nM; under setting [2], 26.3 nM.

In the case of “UCGGCGCGAGGAUAUGCGGUUUGUGCUUUGGGCCCUGGCGUACAUGAGGAUCACCCAUGUAGAAGGCGCGUUGC”, the “apparent Kd” value runs as follows: under setting [1], 19.4 nM; under setting [2], 20 nM.

Consider “AGACUUGCAGGAUAUACAUGAGGAUCACCCAUGUAUGUAAACUUAUGCGGUGUGACCUGUAGAAGGGUAGGCGU”, for which the “apparent Kd” value under setting [1] came out at 21.1 nM and the “apparent Kd” value under setting [2] came to 24.2 nM.

With “CGCUAAGAUGGGUCUAAUGGACCACAGGAUAUGCUUGUACAUGAGGAUCACCCAUGUAAUAUUGUGCAGAAGGGUGGAUUCGCG”, the “apparent Kd” value reads like this: under setting [3], 66.5 nM; under setting [4], 10.8 nM.

For “AUCAGCUCGUCAGGAUAUACGUCACUGCGUCAGCAUUGUGGUAAGAUCACAUGAGGAUCACCCAUGUAGAAGGGACGAGCUGAU”, the “apparent Kd” value by setting is: under setting [1], 19.5 nM; under setting [2], 190 nM.

With “AAAAAGUGAGGAUAUGCUUUUAUUUAUUAUUAUUAUUAUUUGCAGAAGGCACAUGAGGAUCACCCAUGUAAGAA”, the “apparent Kd” value is, setting by setting: under setting [1], 31.7 nM; under setting [2], 24.9 nM.

On to “GCAGGUAUACGAGGAUAUGGGUGGUACGGACAUGAGGAUCACCCAUGUCUCCCAGAAGGCGUAGCCUAACAUUAAGAGCAGGAG”, for which the “apparent Kd” value reads like this: under setting [3], 122 nM; under setting [4], 22.5 nM.
